# Compound activity from PubChem.
# PAX8 inh HTS = inhibitors of PAX8-driven TPO luciferase reporter, primary screen, RMG-I cells, single concentration; SteadyGlo, 24 h; actives 1.2% (n = 360,000); inhibition, % at 12.6 µM;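 active means mean replicate inhibition at least 60% with every replicate also reaching 60%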;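 further: luciferase light reporting Pax8 driven TPO promoter activity; plate controls were median of neutral control wells for no effect and mitoxantrone controls for full effect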
# Shn3 inh set2 = reduction of Shn3 3'UTR firefly luciferase signal, primary screen, Schnurri-3 inhibitor project, cell-based, Clone20 osteoblasts, set 2 | Clone20 osteoblast Shn3 3'UTR firefly luciferase, 24 h | inhibition, % at 12.5 µM | actives 0.52% (n = 360,000);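 active means mean inhibition of at least 75% with every replicate also reaching 75%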;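 further: 0% = median of neutral control wells and 100% = pilot-screen positive control compound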
# FN deposit inh = inhibitors of fibronectin matrix deposition, primary screen, AH1F cells, Alexa488-fibronectin fluorescence, plate reader; AH1F fibroblasts, overnight; inhibition, % at 12.6 µM; actives 0.086% (n = 350,000);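 active means mean inhibition across replicates of 30% or more, regardless of how many single replicates reach that level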;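 further: positive control wells lacked labelled fibronectin entirely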
#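 Schedule: 1 h cell adhesion before compound, then overnight fibronectin incubation; test system: AH1F fibroblast monolayer depositing Alexa488-labelled fibronectin into matrix; quantity: 10000 AH1F cells per well; probe or stimulus: fluorescent fibronectin at 24 nM final; signal: fluorescence, ex 485 nm, em 525 nm; evaluation: percent inhibition as loss of matrix-bound fibronectin fluorescence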
# aSyn 5UTR inh = MLPCN primary screen, SNCA 5' untranslated region | alpha-synuclein 5'UTR reporter, inhibitor activity | inhibition, % (tested at 7.5 µM) | actives 0.82% (n = 300,000) | AID 1813, 2009; in the data active means inhibition above about 60%;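 further: H4 neuroglioblastoma cells stably carrying SNCA 5'UTR luciferase fusion; 0% = DMSO wells and 100% = positive control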
# EWS-Fli inh = EWS/Fli-driven NR0B1 reporter inhibitors, primary screen, A673 cells, NR0B1 luciferase, luminescence, MLPCN library | inhibition, % at 12.6 µM | actives 0.67% (n = 350,000) | AID 651661, 2012 | viability-normalised;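 active means mean inhibition of at least 50% after viability correction, with every replicate also passing that limit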;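 further: firefly luciferase signal divided by Alamar Blue viability fluorescence both relative to DMSO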
# EBV LMP1 NFkB = EBV LMP1-driven NF-kappaB luciferase reporter inhibitors, primary screen, cell-based, luminescence, single point | LMP1-induced NF-kappaB luciferase reporter cells | inhibition, % at 12.5 µM | actives 0.69% (n = 350,000) | AID 504558, 2011; in the data active means inhibition above about 41%;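 further: 0% = neutral control wells and 100% = reference inhibitor control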
# Starred values were filed as active, the others as inactive; · = no result shown; ! = not active in a repeat. An excerpt weighted towards active compounds, which were near 2.1% of everything screened.
SMILES,PAX8 inh HTS,Shn3 inh set2,FN deposit inh,aSyn 5UTR inh,EWS-Fli inh,EBV LMP1 NFkB
C[C@H]1CCCCO[C@H](CN(C)C(=O)c2ccccc2)[C@@H](C)CN([C@@H](C)CO)C(=O)c2cc(NC(=O)Nc3ccc(C(F)(F)F)cc3)ccc2O1,85.8*,·,·,·,9.1,·
CCOc1ccc(/C=C2\SC(=S)N(CCCC(=O)NCCCN3CCOCC3)C2=O)cc1,49.7,70.7,2.9,84.4*,81.4*,54.7*
COc1ccc(-c2noc(CCC(=O)Nc3cccnc3)n2)cc1,-3.0,3.4,-11.0,-6.2,-27.8,·
C[C@H]1CN([C@@H](C)CO)S(=O)(=O)c2ccc(/C=C/c3ccccc3)cc2O[C@@H]1CN(C)Cc1cccnc1,85.9*,·,·,·,19.7,·
CCCN(C)C[C@H]1OCCCC[C@@H](C)Oc2ccc(NS(=O)(=O)c3cccs3)cc2C(=O)N([C@H](C)CO)C[C@@H]1C,2.6,·,·,·,8.4,·
CCC(=O)N[C@H]1C=C[C@@H](CC(=O)NCC2CC2)O[C@@H]1CO,·,·,-8.0,·,0.9,·
C[C@H]1CN([C@@H](C)CO)C(=O)Cc2cc(NC(=O)Nc3ccccc3)ccc2O[C@H]1CN(C)Cc1ccc(C(F)(F)F)cc1,·,·,·,·,-6.4,·
CCC(=O)N1c2ccc(S(=O)(=O)N3CCN(c4ccc([N+](=O)[O-])cc4)CC3)cc2CC1C (stereo unspecified),68.4*,84.2,-2.7,20.8,16.0,15.3
C[C@H](CO)N1C[C@H](C)[C@H](CN(C)Cc2ccc(Cl)c(Cl)c2)OCCCC[C@H](C)Oc2ccc(NS(=O)(=O)c3ccc(F)cc3)cc2C1=O,97.4*,·,3.8,·,-5.0,·
C[C@@H]1CCCCO[C@H](CN(C)CC2CCCCC2)[C@H](C)CN([C@@H](C)CO)C(=O)c2cc(NC(=O)Nc3ccccc3)ccc2O1,78.4*,·,0.5,·,18.7,·
CCCC(=O)C1=C(O)C(C(=O)OC)C(C)(C)CC1=Nc1ccncc1 (stereo unspecified),·,2.4,·,5.7,·,77.1*
Cc1ccc(NC(=S)NC(=O)c2ccc(F)cc2)cc1S(=O)(=O)Nc1cccc(Cl)c1,41.0,28.8,1.0,81.3*,44.0,13.9
COC(=O)C1=C(C)NC(C)=C([N+](=O)[O-])C1c1ccccc1C(F)(F)F (stereo unspecified),-4.9,93.0*!,3.7,-1.8,-17.4,54.8*!
CCOC(=O)c1ccccc1Nc1cn(C(C)=O)c2ccccc12,·,2.3,·,26.2,·,0.8
C[C@@H]1CN([C@@H](C)CO)C(=O)c2cc(-c3ccc(F)cc3)cnc2O[C@H]1CN(C)CC1CCCC1,·,·,2.4,·,4.5,·
COc1cccc(C#Cc2ccc3c(c2)[C@@H]2[C@@H](CCN2C(=O)CC2CC2)[C@H](CO)N3)c1,·,·,-4.4,·,7.8,·
C[C@@H]1CN([C@H](C)CO)C(=O)Cc2cc(NC(=O)Nc3ccc(F)cc3)ccc2O[C@@H]1CN(C)C,-5.9,·,·,·,·,·
COc1cc(/C=N/NC(=O)c2cc(C34CC5CC(CC(C5)C3)C4)[nH]n2)ccc1O,·,5.6,·,13.5,·,81.1*
NC(CS(=O)O)C(=O)O (stereo unspecified),-26.6,0.5,5.2,7.7,7.2,3.4
CC(=O)N1CC2(C1)[C@@H](c1ccc(-c3ccccc3C)cc1)[C@@H](CO)N2C(C)=O,-5.8,·,·,·,4.9,·
CCNC(=O)[C@@H]1[C@@H](CO)[C@@H]2Cn3c(ccc(-c4ccccc4)c3=O)[C@@H]2N1C(=O)C1CCC1,·,·,-6.3,·,-4.8,·
CC(C)CC#Cc1cnc2c(c1)C(=O)N([C@@H](C)CO)C[C@H](C)[C@@H](CN(C)Cc1ccccn1)O2,·,·,-0.2,·,5.0,·
COc1cccc2c1C(=O)c1c(O)c3c(c(O)c1C2=O)CC(O)(C(C)=O)CC3OC1CC(O)C(O)C(C)O1 (stereo unspecified),7.9,80.3,-6.2,·,21.7,31.4
Cc1cc(C)n(-c2nc3ccccc3c(=O)n2OCC(=O)OCc2ccccc2)n1,·,72.3,·,62.0*,·,23.4
Cc1nn(-c2ccccc2Cl)c(Cl)c1/C=N/Nc1nc2ccccc2s1,2.1,83.0,-3.5,68.6*,·,56.0*
